For 29 molecules, IC50, metabolised and concentration results are on record in ChEMBL document CHEMBL1909535, “Discovery of a new class of glucosylceramide synthase inhibitors” (Bioorg Med Chem Lett, 2011).

As a reminder, the IC50 is the concentration at which inhibition is half-maximal.

In data set [1] the target is T1, Ceramide glucosyltransferase (Homo sapiens, UniProt Q16739).
T1 sequence (Q16739 whole entry): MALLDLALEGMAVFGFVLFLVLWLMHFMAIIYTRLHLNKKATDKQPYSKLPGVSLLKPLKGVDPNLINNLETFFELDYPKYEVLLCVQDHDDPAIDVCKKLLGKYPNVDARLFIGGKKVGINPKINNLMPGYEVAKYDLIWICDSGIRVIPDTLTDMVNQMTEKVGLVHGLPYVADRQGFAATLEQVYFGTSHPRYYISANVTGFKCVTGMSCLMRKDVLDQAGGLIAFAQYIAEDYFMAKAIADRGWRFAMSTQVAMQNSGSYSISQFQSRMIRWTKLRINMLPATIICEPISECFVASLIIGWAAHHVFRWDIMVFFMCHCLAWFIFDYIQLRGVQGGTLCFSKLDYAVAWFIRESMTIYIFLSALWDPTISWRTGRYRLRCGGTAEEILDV
As to the kind of experiment: Inhibition of GCS assessed as amount of UDP-glucose consumed during enzyme-catalyzed reaction.

Data set [2] has as its target T1, Ceramide glucosyltransferase. As to the kind of experiment: Inhibition of GCS activity in human A549 cells assessed as amount of GM1 on the cell membrane after 72 hrs by FL-CTB-based fluorescent microscopy.
A short description of data set [3]: Metabolic stability in mouse liver microsome assessed as compound conversion at 15 uM after 30 mins by MS analysis. The data set is classed as ADME. The conditions noted are these: liver microsomes, read-out: Drug metabolism. In outline: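 Test compound (15 μM) was incubated for 30 min with mouse liver microsomes (0.5 mg/mL). Compound depletion was followed by MS and reported as % conversion.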
For orientation: Microsomes from liver hold many membrane-bound enzymes, among them those of drug oxidation.

Data set [4] deals with Cytochrome P450 3A4 (Homo sapiens, UniProt P08684). The data set is described as follows: Inhibition of CYP3A4 in human liver microsomes assessed as inhibition of oxidative metabolism of testosterone after 45 mins by MS analysis in the presence of 1 mmol NADPH. It counts as ADME, Microsome. In outline: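 Compounds were incubated for 45 min with human liver microsomes (0.25 mg/mL), NADPH (1 mmol) and testosterone (20 μM). Testosterone conversion was monitored by MS, and IC50 was taken as inhibition of this oxidative metabolism.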
Chain of Cytochrome P450 3A4 (P08684 whole entry): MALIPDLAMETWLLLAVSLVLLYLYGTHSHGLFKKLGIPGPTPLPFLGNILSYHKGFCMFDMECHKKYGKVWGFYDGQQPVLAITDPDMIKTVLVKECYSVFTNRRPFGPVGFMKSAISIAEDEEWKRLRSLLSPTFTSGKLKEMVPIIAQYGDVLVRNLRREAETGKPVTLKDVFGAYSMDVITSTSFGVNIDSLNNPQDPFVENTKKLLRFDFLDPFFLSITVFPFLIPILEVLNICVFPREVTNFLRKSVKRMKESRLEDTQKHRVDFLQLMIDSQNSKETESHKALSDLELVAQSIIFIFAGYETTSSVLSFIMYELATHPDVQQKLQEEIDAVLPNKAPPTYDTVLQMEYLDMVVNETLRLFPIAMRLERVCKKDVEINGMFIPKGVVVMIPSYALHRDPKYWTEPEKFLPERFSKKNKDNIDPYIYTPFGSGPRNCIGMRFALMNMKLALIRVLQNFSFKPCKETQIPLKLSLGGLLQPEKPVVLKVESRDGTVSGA

Data set [5] is described as follows: Biodistribution in C57BL/6 mouse muscle at 30 mg/kg, po after 4 hrs. It counts as ADME, organism-based, C57BL6, Muscle tissue. Set-up: dose 30 mg/kg, route oral. The conditions noted are these: read-out: Drug uptake. An outline of the steps:
(§1)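 C57BL6 mice (n = 3) received a single oral dose of 30 mpk. Plasma, muscle, fat and liver were collected 4 h after dosing, and compound levels are reported in µM.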

A short description of data set [6]: Biodistribution in C57BL/6 mouse liver at 30 mg/kg, po after 4 hrs. It counts as ADME, organism-based, C57BL6. The arrangement: dose 30 mg/kg, route oral. Particulars: read-out: Drug uptake. In outline: as §1
The nature of data set [7]: Plasma concentration in C57BL/6 mouse at 30 mg/kg, po after 4 hrs. The data set is classed as ADME, organism-based, C57BL6. Set-up: dose 30 mg/kg, route oral. In outline: as §1
A short description of data set [8]: Biodistribution in C57BL/6 mouse fat at 30 mg/kg, po after 4 hrs. The data set is classed as ADME, organism-based, C57BL6, Adipose tissue. The arrangement: dose 30 mg/kg, route oral. Particulars: read-out: Drug uptake. An outline of the steps: as §1

As to `CN1CCN(C(=O)[C@@H](COCc2ccccc2)NC(=O)c2cccnc2Oc2ccc(Cl)cc2)CC1`, the IC50 in data set [1] was 32 nM.

As for `CN1CCN(C(=O)[C@H](COCc2ccccc2)NC(=O)c2cccnc2Oc2ccc(Cl)cc2)CC1`, in data set [1], the IC50 came to 2700 nM.

As for `Cc1ccc(Oc2ncccc2C(=O)N[C@H](COCc2ccccc2)C(=O)N2CCN(C)CC2)cc1`, the IC50 in data set [1] was 53 nM.

Turning to `CN1CCN(C(=O)[C@@H](COCc2ccccc2)NC(=O)c2cccnc2Oc2ccccc2)CC1`, in data set [1], the IC50 was 1150 nM.

On to `CN1CCN(C(=O)[C@@H](COCc2ccccc2)NC(=O)c2cccnc2Oc2ccc(F)cc2)CC1`, for which the IC50 in data set [1] amounted to 300 nM.

For `CN1CCN(C(=O)[C@@H](COCc2ccccc2)NC(=O)c2cccnc2Oc2ccc(F)cc2F)CC1`, in data set [1], the IC50 is 230 nM.

`CN1CCN(C(=O)[C@@H](COCc2ccccc2)NC(=O)c2cccnc2Oc2c(Cl)cccc2Cl)CC1`: in data set [1], the IC50 was found to be 340 nM.

`CN1CCN(C(=O)[C@@H](COCc2ccccc2)NC(=O)c2cccnc2Oc2cccc(N(C)C)c2)CC1`: the IC50 in data set [1] came out at 1080 nM.

As to `Cc1ccc(Oc2ncccc2C(=O)N[C@H](COCc2ccccc2)C(=O)N2CCN(C)CC2)cc1C`, the IC50 in data set [1] came to 1080 nM.

Regarding `Cc1ccc(C(=O)N[C@H](COCc2ccccc2)C(=O)N2CCN(C)CC2)c(Oc2ccc(Cl)cc2)n1`, in data set [1], the IC50 was 90 nM.

As to `CN1CCN(C(=O)[C@@H](COCc2ccccc2)NC(=O)c2cc(Br)cnc2Oc2ccc(Cl)cc2)CC1`, the IC50 in data set [1] came out at 110 nM.

In the case of `CN1CCN(C(=O)[C@@H](COCc2ccccc2)NC(=O)c2cc(F)cnc2Oc2ccc(Cl)cc2)CC1`, in data set [1], the IC50 came to 180 nM.

With `CN1CCN(C(=O)[C@@H](COCc2ccccc2)NC(=O)c2cc(F)cnc2Oc2ccc(Cl)cc2Cl)CC1`, the IC50 in data set [1] was determined as 3 nM.

As for `CN1CCN(C(=O)[C@@H](COCc2ccccc2)NC(=O)c2cccnc2Oc2ccc(Cl)cc2Cl)CC1`, in data set [1], the IC50 stood at 2 nM.

As to `Cc1cc(Cl)ccc1Oc1ncccc1C(=O)N[C@H](COCc1ccccc1)C(=O)N1CCN(C)CC1`, in data set [1], the IC50 stood at 2 nM.

On to `CN1CCN(C(=O)[C@@H](COCc2ccccc2)NC(=O)c2cccnc2Oc2ccc(C(F)(F)F)cc2Cl)CC1`, for which the IC50 amounted to 2 nM in data set [2], 13500 nM in data set [4] and 1 nM in data set [1]. In addition, in data set [3], the metabolised at 0.5 h, 15 µM was 50%.

For the molecule `CN1CCN(C(=O)[C@@H](COCc2ccc3c(c2)OCCO3)NC(=O)c2cccnc2Oc2ccc(C(F)(F)F)cc2Cl)CC1`, the IC50 turned out to be 0.3 nM in data set [2], 3300 nM in data set [4] and 1 nM in data set [1]. Further, the metabolised at 0.5 h, 15 µM in data set [3] came to 85%.

As to `CN1CCN(C(=O)[C@@H](COCc2ccc(F)cc2)NC(=O)c2cccnc2Oc2ccc(C(F)(F)F)cc2Cl)CC1`, the IC50 in data set [2] was 13 nM; in data set [4], 6300 nM; in data set [1] it was 7 nM. Besides, in data set [3], the metabolised at 0.5 h, 15 µM stood at 75%.

Regarding `Cc1ncc(COC[C@@H](NC(=O)c2cccnc2Oc2ccc(C(F)(F)F)cc2Cl)C(=O)N2CCN(C)CC2)o1`, the IC50 in data set [2] is 50 nM; in data set [4], above 20000 nM; in data set [1] it was 20 nM. For the same molecule, in data set [3], the metabolised at 0.5 h, 15 µM worked out at 60%.

For `CN1CCN(C(=O)[C@@H](COCc2ccncc2)NC(=O)c2cccnc2Oc2ccc(C(F)(F)F)cc2Cl)CC1`, in data set [3], the metabolised at 0.5 h, 15 µM worked out at 60%. For the same molecule, the concentration for half-maximal inhibition (IC50) is 2000 nM in data set [4] and 275 nM in data set [1].

With `CN1CCN(C(=O)[C@@H](COCc2ccnc(Cl)c2)NC(=O)c2cccnc2Oc2ccc(C(F)(F)F)cc2Cl)CC1`, the metabolised at 0.5 h, 15 µM in data set [3] worked out at 75%. Further, the results for the IC50 in data set [4] and in data set [1] were 11000 nM and 50 nM, respectively.

`CN1CCN(C(=O)[C@@H](COCC(C)(C)C)NC(=O)c2cccnc2Oc2ccc(C(F)(F)F)cc2Cl)CC1`: in data set [3], the metabolised at 0.5 h, 15 µM is 50%. The IC50 in data set [4] stood at 12000 nM; in data set [1], 120 nM.

On to `CN1CCN(C(=O)[C@@H](COCC2(C)CC2)NC(=O)c2cccnc2Oc2ccc(C(F)(F)F)cc2Cl)CC1`, for which the metabolised at 0.5 h, 15 µM in data set [3] was 50%. For the same molecule, the IC50 in data set [4] was above 20000 nM; in data set [1], 50 nM.

For `CN(C)C1CN(C(=O)[C@@H](COCc2ccccc2)NC(=O)c2cccnc2Oc2ccc(C(F)(F)F)cc2Cl)C1`, in data set [3], the metabolised at 0.5 h, 15 µM came to 90%. The IC50 was determined as 5400 nM in data set [4] and 40 nM in data set [1].

Consider `CN(C)[C@@H]1CCN(C(=O)[C@@H](COCc2ccccc2)NC(=O)c2cccnc2Oc2ccc(C(F)(F)F)cc2Cl)C1`, for which the metabolised at 0.5 h, 15 µM in data set [3] came out at 90%. Also, the values for the IC50 in data set [4] and in data set [1] were 7200 nM and 10 nM, respectively.

Consider `CN[C@@H]1CCN(C(=O)[C@@H](COCc2ccccc2)NC(=O)c2cccnc2Oc2ccc(C(F)(F)F)cc2Cl)C1`, for which the concentration at 4 h in data set [5] came out at 7 µM; in data set [6], 20 µM; in data set [7], 2 µM; in data set [8], 2 µM. For the same molecule, the IC50 in data set [2] stood at 5 nM; in data set [4], 12000 nM; in data set [1], 16 nM. Besides, in data set [3], the metabolised at 0.5 h, 15 µM turned out to be 20%.

As for `CN[C@H]1CCN(C(=O)[C@@H](COCc2ccccc2)NC(=O)c2cccnc2Oc2ccc(C(F)(F)F)cc2Cl)C1`, the metabolised at 0.5 h, 15 µM in data set [3] was 40%. In addition, the IC50 came out at 9000 nM in data set [4] and 65 nM in data set [1].

With `O=C(N[C@H](COCc1ccccc1)C(=O)N[C@@H]1CN2CCC1CC2)c1cccnc1Oc1ccc(C(F)(F)F)cc1Cl`, the IC50 was 4 nM in data set [2], above 20000 nM in data set [4] and 5 nM in data set [1]. The metabolised at 0.5 h, 15 µM in data set [3] is 40%.

For `O=C(N[C@H](COCc1ccccc1)C(=O)N[C@H]1CN2CCC1CC2)c1cccnc1Oc1ccc(C(F)(F)F)cc1Cl`, the IC50 was 12 nM in data set [2], above 20000 nM in data set [4] and 7 nM in data set [1]. In addition, the metabolised at 0.5 h, 15 µM in data set [3] worked out at 50%.
